Test results taken from PMC3371134 (Journal of Neurochemistry, 2012).
“Also recorded” adds a separate entry of the source.

Key:
[1] = tested on: calmodulin-like 4 (Calml4); assay: Yeast two-hybrid; format: binding, mouse; settings: LexA and VP16 fusions, lacZ reporter, X-gal
How it was run: (§1)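 Mouse coding sequences (from brain cDNA) were cloned as galactose-inducible LexA and VP16 fusions and co-transformed into S260 yeast, selected on glucose Trp−/Ura− plates. Colonies on filters were switched to galactose for induction, then assayed for lacZ with X-gal. Autoactivation was checked against LexA/VP16 control vectors. Blue within 1 h was scored positive; blue at 2–4 h was scored weak.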

centrin 2 (Cetn2) = assay: Yeast two-hybrid; format: binding, mouse; settings: LexA and VP16 fusions, lacZ reporter, X-gal
How it was run: as §1

calneuron 1 (Caln1) = assay: Yeast two-hybrid; format: binding, mouse; settings: LexA and VP16 fusions, lacZ reporter, X-gal
How it was run: as §1

calmodulin-Sepharose = assay: CaM-Sepharose pulldown of Myc-tagged proteins expressed in COS-7 cells; format: binding
How it was run: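 Myc-tagged mouse constructs (from brain cDNA) were expressed in COS-7 cells, grown in DMEM/10% FBS at 37°C and transfected at 80% confluency with 3 μg plasmid. After 48 h, cells were lysed 30 min at 4°C in TX-buffer (50 mM Tris-HCl pH 6.9, 0.5% Triton X-100, protease inhibitors). Cleared lysate was incubated overnight at 4°C with CaM-Sepharose, then washed 3× and detected by SDS-PAGE/anti-Myc (9E10) western blot with ECL.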

calcineurin B (CnB) = assay: Yeast two-hybrid; format: binding, mouse; settings: LexA and VP16 fusions, lacZ reporter, X-gal
How it was run: as §1

B1: Pcp4l1: small neuronal IQ motif protein, 68 amino acids, full length (protein)
chain: MSELNTKTPPAANQASDPEEKGKPGSIKKAEEEEEIDIDLTAPETEKAALAIQGKFRRFQKRKKDSSS
modifications: left off: Myc, end not stated, kept
For B1, the “interaction with Calml4 in Y2H” value [1] was “no binding was detected”, the “interaction with Cetn2 in Y2H” value (centrin 2 (Cetn2)) was “no binding was detected” and the “interaction with Caln1 in Y2H” value (calneuron 1 (Caln1)) was “no binding was detected”. The “CaM-Sepharose pulldown, calcium-replete” value (calmodulin-Sepharose; 5mM CaCl2, TX-buffer pH 6.9, overnight at 4°C, anti-Myc western blot) was “binds weakly or not at all to CaM; also recorded: interacts poorly with CaM in both low and high calcium conditions”, the “calcium dependence of CaM binding / overall CaM binding” value (calmodulin-Sepharose; 5mM CaCl2 or 5mM EGTA, summary in Discussion) was “little or no binding in either calcium poor or replete conditions” and the “CaM-Sepharose pulldown, calcium-poor” value (calmodulin-Sepharose; 5mM EGTA, TX-buffer pH 6.9, overnight at 4°C, anti-Myc western blot) was “binds weakly or not at all to CaM; also recorded: interacts poorly with CaM in both low and high calcium conditions”. For the same molecule, the “interaction with CnB in Y2H” value (calcineurin B (CnB)) was “no binding was detected”.
